From ChEMBL document CHEMBL4028914, “Structure-Based Design of 6-Chloro-4-aminoquinazoline-2-carboxamide Derivatives as Potent and Selective p21-Activated Kinase 4 (PAK4) Inhibitors” (J Med Chem, 2018)

How the values were obtained:
[1] = Partition coefficient, log P of the compound by UV-metric method; type: physicochemical; details: octanol/water
[2] = Distribution coefficient, logD of the compound at pH 7.4 by UV-metric method; type: physicochemical; details: octanol/water
[3] = Solubility of the compound in DMSO by UV-metric method; type: physicochemical
[4] = Aqueous solubility of the compound at pH 7.4 by UV-metric method; type: physicochemical
[5] = Aqueous solubility of the compound at pH 2.0 by UV-metric method; type: physicochemical
[6] = Half life in rat liver microsomes at 1 uM preincubated for 10 mins followed by NADPH addition measured after 1 hr by LC-MS/MS method; type: ADME, microsome
[7] = Half life in human liver microsomes at 1 uM preincubated for 10 mins followed by NADPH addition measured after 1 hr by LC-MS/MS method; type: ADME, microsome
[8] = Stability in rat liver microsomes assessed as compound remaining at 1 uM preincubated for 10 mins followed by NADPH addition measured after 1 hr by LC-MS/MS method; type: ADME, microsome; details: read-out: Stability
[9] = Stability in human liver microsomes assessed as compound remaining at 1 uM preincubated for 10 mins followed by NADPH addition measured after 1 hr by LC-MS/MS method; type: ADME, microsome; details: read-out: Stability
[10] = Stability in rat liver microsomes assessed as compound remaining at 1 uM in absence of NADPH regenerating system measured after 1 hr by LC-MS/MS method; type: ADME, microsome; details: read-out: Stability
In short: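 Control incubation with rat liver microsomes: buffer replaces the NADPH regenerating system for the whole 60 min incubation. Read-out is percent of parent compound remaining.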

[11] = Stability in human liver microsomes assessed as compound remaining at 1 uM in absence of NADPH regenerating system measured after 1 hr by LC-MS/MS method; type: ADME, microsome; details: read-out: Stability
In short: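 Liver microsomal incubation ran for 60 min without the NADPH regenerating system, which was replaced by buffer. Read-out was percent compound remaining.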

[12] = Intrinsic clearance in rat liver microsomes at 1 uM measured after 1 hr by LC-MS/MS method; type: ADME, microsome; details: read-out: CLH
[13] = Intrinsic clearance in human liver microsomes at 1 uM measured after 1 hr by LC-MS/MS method; type: ADME, microsome; details: read-out: CLH
[14] = Intrinsic clearance in rat liver at 1 uM measured after 1 hr by LC-MS/MS method; type: ADME, tissue-based; details: read-out: CLH
[15] = Intrinsic clearance in human liver at 1 uM measured after 1 hr by LC-MS/MS method; type: ADME, tissue-based; details: read-out: CLH
CYP1A2 = molecular target: T1, CYP1A2 (Homo sapiens, UniProt P05177); assay: Inhibition of CYP1A2 in human liver microsomes at 10 uM using phenacetin as the substrate preincubated for 10 mins followed by NADPH addition measured after 10 mins by LC-MS/MS method; type: ADME; details: probe phenacetin
T1 sequence (P05177 whole entry): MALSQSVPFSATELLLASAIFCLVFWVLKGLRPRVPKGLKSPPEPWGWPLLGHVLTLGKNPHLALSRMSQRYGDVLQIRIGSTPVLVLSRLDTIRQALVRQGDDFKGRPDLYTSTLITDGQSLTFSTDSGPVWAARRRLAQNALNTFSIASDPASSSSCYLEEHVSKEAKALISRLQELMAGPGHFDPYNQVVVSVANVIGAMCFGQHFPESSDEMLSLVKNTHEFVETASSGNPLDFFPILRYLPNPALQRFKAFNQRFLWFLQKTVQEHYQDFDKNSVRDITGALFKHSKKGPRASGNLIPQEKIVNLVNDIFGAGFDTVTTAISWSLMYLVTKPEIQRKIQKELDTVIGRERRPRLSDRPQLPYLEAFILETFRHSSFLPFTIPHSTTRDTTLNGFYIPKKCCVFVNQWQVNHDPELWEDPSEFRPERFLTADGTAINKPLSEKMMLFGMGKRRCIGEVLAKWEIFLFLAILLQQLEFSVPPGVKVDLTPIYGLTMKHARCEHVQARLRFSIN
In short: (§1)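 Each CYP isoform was tested at 10 μM compound. Positive controls: α-naphthoflavone (CYP1A2), sulfaphenazole (CYP2C9), ticlopidine (CYP2C19), quinidine (CYP2D6), ketoconazole (CYP3A4).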

CYP2C9 = CYP2C9 (Homo sapiens, UniProt P11712); assay: Inhibition of CYP2C9 in human liver microsomes at 10 uM using diclofenac as substrate preincubated for 10 mins followed by NADPH addition measured after 10 mins by LC-MS/MS method; type: ADME; details: probe diclofenac; in short: as §1
CYP2C19 = CYP2C19 (Homo sapiens, UniProt P33261); assay: Inhibition of CYP2C19 in human liver microsomes at 10 uM using S-mephenytoin as substrate preincubated for 10 mins followed by NADPH addition measured after 10 mins by LC-MS/MS method; type: ADME; details: probe S-mephenytoin; in short: as §1
CYP2D6 = CYP2D6 (Homo sapiens, UniProt P10635); assay: Inhibition of CYP2D6 in human liver microsomes at 10 uM using dextromethorphan as substrate preincubated for 10 mins followed by NADPH addition measured after 10 mins by LC-MS/MS method; type: ADME; details: probe dextromethorphan; in short: as §1
CYP3A4 = CYP3A4 (Homo sapiens, UniProt P08684); assay: Inhibition of CYP3A4 in human liver microsomes at 10 uM using midozolam as substrate preincubated for 10 mins followed by NADPH addition measured after 10 mins by LC-MS/MS method; type: ADME; details: probe midozolam; in short: as §1
[16] = Stability in Sprague-Dawley rat blood plasma assessed as compound remaining at 2 uM measured after 60 mins by LC-MS/MS method; type: ADME, cell-free; details: read-out: Stability
[17] = Stability in Sprague-Dawley rat blood plasma assessed as compound remaining at 2 uM measured after 120 mins by LC-MS/MS method; type: ADME, cell-free; details: read-out: Stability
hERG (KCNH2) = hERG (KCNH2) (Homo sapiens, UniProt Q12809); assay: Inhibition of human ERG at 40 uM by Qpatch assay relative to control
In short: (§2)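 hERG current was recorded by automated patch clamp (Qpatch 16×) in CHO cells expressing hERG.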

[18] = molecular target: Voltage-gated inwardly rectifying potassium channel KCNH2 (Homo sapiens, UniProt Q12809); assay: Inhibition of human ERG by Qpatch assay; in short: as §2
[19] = Cmax in Sprague-Dawley rat at 2 mg/kg, iv by LC-MS/MS method; type: ADME, organism-based; parameters: dose 2 mg/kg, route intravenous; details: in vivo
In short: (§3)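 Single intravenous dose of 2 mg/kg given to Sprague-Dawley rats. Values are the mean ± SD of three independent determinations.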

[20] = Initial concentration in Sprague-Dawley rat at 2 mg/kg, iv by LC-MS/MS method; type: ADME, organism-based; details: in vivo; in short: as §3
[21] = Clearance in Sprague-Dawley rat at 2 mg/kg, iv by LC-MS/MS method; type: ADME, organism-based; details: in vivo; in short: as §3
[22] = Volume of distribution at steady state in Sprague-Dawley rat at 2 mg/kg, iv by LC-MS/MS method; type: ADME, organism-based; details: in vivo, read-out: Vdss
In short: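 Sprague-Dawley rats receive a single intravenous dose of 2 mg/kg. Pharmacokinetic parameters derived are C0, clearance, Vss, T1/2, AUC(0−t) and AUC(0−∞). Values are averages of three independent determinations, reported as mean ± SD.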

[23] = Half life in Sprague-Dawley rat at 2 mg/kg, iv by LC-MS/MS method; type: ADME, organism-based; details: in vivo; in short: as §3
[24] = AUC (0 to t) in Sprague-Dawley rat at 2 mg/kg, iv by LC-MS/MS method; type: ADME, organism-based; details: in vivo; in short: as §3
[25] = AUC (0 to infinity) in Sprague-Dawley rat at 2 mg/kg, iv by LC-MS/MS method; type: ADME, organism-based; parameters: dose 2 mg/kg, route intravenous, time infinity; details: in vivo; in short: as §3
[26] = Dissociation constant, pKa of compound; type: physicochemical

Chain of hERG (KCNH2) (Q12809 whole entry): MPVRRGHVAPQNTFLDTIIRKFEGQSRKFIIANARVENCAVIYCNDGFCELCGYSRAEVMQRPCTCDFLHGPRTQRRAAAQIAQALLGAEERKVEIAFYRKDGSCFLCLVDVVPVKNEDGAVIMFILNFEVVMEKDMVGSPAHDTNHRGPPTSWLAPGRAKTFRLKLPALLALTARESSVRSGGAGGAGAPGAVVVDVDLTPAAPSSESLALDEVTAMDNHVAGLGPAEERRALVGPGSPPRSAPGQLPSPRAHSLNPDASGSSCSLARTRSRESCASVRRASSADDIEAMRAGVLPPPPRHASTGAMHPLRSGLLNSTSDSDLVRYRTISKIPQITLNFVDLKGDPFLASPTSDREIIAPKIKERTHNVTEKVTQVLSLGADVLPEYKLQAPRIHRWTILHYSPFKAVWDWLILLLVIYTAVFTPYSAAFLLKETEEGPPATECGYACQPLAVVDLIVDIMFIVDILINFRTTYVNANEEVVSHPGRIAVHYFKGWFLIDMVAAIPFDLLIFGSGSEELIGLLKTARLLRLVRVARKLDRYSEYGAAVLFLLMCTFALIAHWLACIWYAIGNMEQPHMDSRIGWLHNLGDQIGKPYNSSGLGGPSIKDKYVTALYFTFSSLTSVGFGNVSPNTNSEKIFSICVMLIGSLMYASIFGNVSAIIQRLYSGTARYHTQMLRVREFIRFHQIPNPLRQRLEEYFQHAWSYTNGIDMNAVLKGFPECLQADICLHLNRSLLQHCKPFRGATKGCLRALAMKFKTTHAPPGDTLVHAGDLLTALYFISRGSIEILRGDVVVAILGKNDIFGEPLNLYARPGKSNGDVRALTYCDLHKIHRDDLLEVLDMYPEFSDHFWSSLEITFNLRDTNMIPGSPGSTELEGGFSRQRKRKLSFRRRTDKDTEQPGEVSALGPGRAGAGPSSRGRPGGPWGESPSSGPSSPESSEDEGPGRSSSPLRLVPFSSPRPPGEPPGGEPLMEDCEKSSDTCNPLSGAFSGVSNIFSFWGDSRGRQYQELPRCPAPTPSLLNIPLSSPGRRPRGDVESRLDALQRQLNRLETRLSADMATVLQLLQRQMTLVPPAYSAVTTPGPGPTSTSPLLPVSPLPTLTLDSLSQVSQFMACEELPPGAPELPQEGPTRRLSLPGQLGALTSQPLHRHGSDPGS
Chain of Voltage-gated inwardly rectifying potassium channel KCNH2 (Q12809 whole entry): as above
Chain of CYP2D6 (P10635 whole entry): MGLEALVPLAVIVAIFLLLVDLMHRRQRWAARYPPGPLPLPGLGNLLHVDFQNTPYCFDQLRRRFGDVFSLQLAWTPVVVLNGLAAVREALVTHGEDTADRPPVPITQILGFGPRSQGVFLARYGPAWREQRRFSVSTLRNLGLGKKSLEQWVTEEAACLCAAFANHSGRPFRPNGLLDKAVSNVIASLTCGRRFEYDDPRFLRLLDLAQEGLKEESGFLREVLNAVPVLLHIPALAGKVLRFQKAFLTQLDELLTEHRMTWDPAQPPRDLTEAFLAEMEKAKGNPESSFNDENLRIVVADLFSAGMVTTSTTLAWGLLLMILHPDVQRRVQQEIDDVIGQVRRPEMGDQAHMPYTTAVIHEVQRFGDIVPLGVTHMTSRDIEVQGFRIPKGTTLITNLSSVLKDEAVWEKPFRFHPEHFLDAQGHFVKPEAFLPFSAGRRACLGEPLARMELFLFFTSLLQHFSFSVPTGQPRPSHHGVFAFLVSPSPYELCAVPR
Chain of CYP2C9 (P11712 whole entry): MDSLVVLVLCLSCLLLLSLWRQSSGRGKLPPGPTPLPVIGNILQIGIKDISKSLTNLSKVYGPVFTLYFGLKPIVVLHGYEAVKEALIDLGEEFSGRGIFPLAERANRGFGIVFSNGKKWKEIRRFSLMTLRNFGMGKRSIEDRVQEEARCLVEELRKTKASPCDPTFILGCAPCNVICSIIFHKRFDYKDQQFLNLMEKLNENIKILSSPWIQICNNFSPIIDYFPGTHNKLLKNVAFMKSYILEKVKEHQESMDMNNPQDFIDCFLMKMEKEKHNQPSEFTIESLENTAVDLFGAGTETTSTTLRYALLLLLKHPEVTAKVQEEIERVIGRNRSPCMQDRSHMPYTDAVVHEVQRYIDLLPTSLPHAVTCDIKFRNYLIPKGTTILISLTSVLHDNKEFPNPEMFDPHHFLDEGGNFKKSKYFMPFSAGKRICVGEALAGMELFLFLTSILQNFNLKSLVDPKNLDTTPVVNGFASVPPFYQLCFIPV
Chain of CYP3A4 (P08684 whole entry): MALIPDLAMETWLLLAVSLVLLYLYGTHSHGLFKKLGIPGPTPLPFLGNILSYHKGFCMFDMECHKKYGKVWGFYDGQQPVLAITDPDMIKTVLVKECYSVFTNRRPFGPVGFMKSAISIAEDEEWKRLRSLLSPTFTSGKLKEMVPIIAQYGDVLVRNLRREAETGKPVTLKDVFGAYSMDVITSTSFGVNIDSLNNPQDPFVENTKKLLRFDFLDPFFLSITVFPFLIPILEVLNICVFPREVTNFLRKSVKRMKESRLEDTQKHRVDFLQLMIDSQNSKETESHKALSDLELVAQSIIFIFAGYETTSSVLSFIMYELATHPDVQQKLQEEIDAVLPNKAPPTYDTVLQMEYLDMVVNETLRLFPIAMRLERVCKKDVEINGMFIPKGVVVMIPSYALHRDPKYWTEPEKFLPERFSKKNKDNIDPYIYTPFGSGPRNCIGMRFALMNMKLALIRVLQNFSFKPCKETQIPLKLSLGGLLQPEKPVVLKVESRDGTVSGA
Chain of CYP2C19 (P33261 whole entry): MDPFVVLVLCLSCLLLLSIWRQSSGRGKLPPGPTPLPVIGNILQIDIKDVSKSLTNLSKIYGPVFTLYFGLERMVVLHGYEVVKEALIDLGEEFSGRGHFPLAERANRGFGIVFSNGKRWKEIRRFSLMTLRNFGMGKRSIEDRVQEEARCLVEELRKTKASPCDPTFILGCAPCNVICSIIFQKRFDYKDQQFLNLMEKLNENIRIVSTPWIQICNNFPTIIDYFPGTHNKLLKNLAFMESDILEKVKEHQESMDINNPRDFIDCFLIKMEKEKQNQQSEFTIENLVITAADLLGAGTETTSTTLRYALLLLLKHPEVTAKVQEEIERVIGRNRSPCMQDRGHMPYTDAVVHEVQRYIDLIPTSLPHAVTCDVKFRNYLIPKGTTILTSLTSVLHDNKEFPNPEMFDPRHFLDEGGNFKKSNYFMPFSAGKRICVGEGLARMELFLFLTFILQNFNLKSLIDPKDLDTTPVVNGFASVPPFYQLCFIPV

**Q.** Which logP [1] does the source give for C[C@@H]1CN(C(=O)c2nc(Nc3cc(C4CC4)[nH]n3)c3cc(Cl)ccc3n2)CCN1.Cl here?
**A.** 2.54

**Q.** What about the logD [2] of the same compound?
**A.** 1.9

**Q.** And the solubility [3]?
**A.** > 30 mM

**Q.** What about the solubility [4] of the same compound?
**A.** > 10000 µg/mL

**Q.** And the solubility [5]?
**A.** > 10000 µg/mL

**Q.** And the half-life at 1 µM [6]?
**A.** 41.8 min

**Q.** And the half-life at 1 µM [7]?
**A.** 48.4 min

**Q.** What about the remaining at 1 h, 1 µM [8] of the same compound?
**A.** 36.9%

**Q.** What about the remaining at 1 h, 1 µM [9] of the same compound?
**A.** 41.9%

**Q.** What about the remaining at 1 h, 1 µM [10] of the same compound?
**A.** 97%

**Q.** And the remaining at 1 h, 1 µM [11]?
**A.** 103%

**Q.** And the microsomal CLint at 1 µM [12]?
**A.** 33.2 µL/min/mg

**Q.** What about the microsomal CLint at 1 µM [13] of the same compound?
**A.** 28.7 µL/min/mg

**Q.** And the CLint scaled at 1 µM [14]?
**A.** 59.7 mL/min/kg

**Q.** And the CLint scaled at 1 µM [15]?
**A.** 25.8 mL/min/kg

**Q.** And the inhibition at 10 min, 10 µM (CYP1A2)?
**A.** 17.2%

**Q.** What about the inhibition at 10 min, 10 µM (CYP2C9) of the same compound?
**A.** 15.1%

**Q.** What about the inhibition at 10 min, 10 µM (CYP2C19) of the same compound?
**A.** 12.2%

**Q.** And the inhibition at 10 min, 10 µM (CYP2D6)?
**A.** 1.8%

**Q.** What about the inhibition at 10 min, 10 µM (CYP3A4) of the same compound?
**A.** 2.3%

**Q.** And the remaining at 1 h, 2 µM [16]?
**A.** 110%

**Q.** And the remaining at 2 h, 2 µM [17]?
**A.** 115%

**Q.** And the inhibition at 40 µM (hERG (KCNH2))?
**A.** 42%

**Q.** What about the IC50 [18] of the same compound?
**A.** > 40 µM

**Q.** And the Cmax [19]?
**A.** 736 ng/mL

**Q.** What about the C0 [20] of the same compound?
**A.** 736 ng/mL

**Q.** And the clearance [21]?
**A.** 70.7 mL/min/kg

**Q.** What about the Vd [22] of the same compound?
**A.** 6.43 L/kg

**Q.** What about the half-life [23] of the same compound?
**A.** 87.6 min

**Q.** What about the AUC(0-t) [24] of the same compound?
**A.** 465 ng·h/mL

**Q.** What about the AUC(0-inf) [25] of the same compound?
**A.** 472 ng·h/mL

**Q.** And the pKa [26]?
**A.** 7.93
